Results collected from several papers.
Each line is one published result; the experiments were not run side by side.
MTNR1B: Melatonin receptor type 1B (MTNR1B, Homo sapiens, UniProt P49286)
CDK7 with cyclin H: Cyclin-dependent kinase 7, with cyclin H (CDK7, Homo sapiens, UniProt P50613)
BAZ1A: Bromodomain adjacent to zinc finger domain protein 1A (BAZ1A, Homo sapiens, UniProt Q9NRL2)
RIOK3: Serine/threonine-protein kinase RIO3 (RIOK3, Homo sapiens, UniProt O14730)

Structure (SMILES) | target | assay | system | conditions | measurement | result
CCc1ccc2scc(CCNC(C)=O)c2c1 | MTNR1B | β-arrestin recruitment, agonist | MT2 | 90 min | Emax | 75%
C[C@]12CC[C@@H]3c4ccc(O)cc4CC[C@H]3[C@@H]1CC[C@@H]2O | CDK7 with cyclin H | enzyme activity, inhibitor, ADP detection |  | 10 µM | inhibition | 38.3%
ON=CC1=C(C=Cc2ccccc2)CCC1 | Fibroblast growth factor 23 (Homo sapiens, UniProt Q9GZV9) | thermal stability, DSF |  | 200 µM | ΔTm | 16.5 °C
C[S+]([O-])c1ccc(-c2nc(-c3ccncc3)c(-c3ccc(F)cc3)[nH]2)cc1 (stereo not shown) | BAZ1A | thermal stability, DSF |  | 10 µM | ΔTm | 1.03 °C
COc1ccc2ncn(CCNC(C)=O)c2c1 | MTNR1B | β-arrestin recruitment, agonist | MT2 |  | Emax | 75%
Nc1ncnc2occ(-c3ccc(NC(=O)Nc4cc(C(F)(F)F)ccc4F)cc3)c12 | RIOK3 | cell-free assay, inhibitor |  | 20 µM | remaining signal | 89%
COc1cc2c(cc1OC)[C@@H]1Cc3ccc(OC)c(OC)c3CN1CC2 | CDK7 with cyclin H | enzyme activity, inhibitor, ADP detection |  | 10 µM | inhibition | -19%
Cc1cc2c(cc1N1C(=O)c3cccc4c(Cl)ccc(c34)C1=O)n(C)c(=O)n2C | BAZ1A | thermal stability, DSF |  | 10 µM | ΔTm | -1 °C
CC/C(=C(/CC)c1ccc(O)cc1)c1ccc(O)cc1 | CDK7 with cyclin H | enzyme activity, inhibitor, ADP detection |  | 10 µM | inhibition | 14.7%
COCC(CNC(C)=O)c1cccc2ccc(OC)cc12 (stereo not shown) | MTNR1B | cAMP, agonist, TR-FRET | CHO-K1 | 20 min | Emax | 67%
Cc1ccc(C(=O)Nc2ccc(CN3CCN(C)CC3)c(C(F)(F)F)c2)cc1C#Cc1cnc2cccnn12 | RIOK3 | enzyme activity, inhibitor |  | 23.5 nM | remaining activity | 93%
C[C@@H]1C(=O)O[C@H]2C[C@@]34[C@H]5C[C@@H](C(C)(C)C)[C@]36[C@@H](OC(=O)[C@@H]6O)O[C@@]4(C(=O)O5)[C@]21O | CDK7 with cyclin H | enzyme activity, inhibitor, ADP detection |  | 10 µM | inhibition | 35.3%
COc1cc2c(CCNC(C)=O)c[nH]c2cc1I | MTNR1B | GTPγS binding, agonist, radiometric |  | cell membranes | Emax | 97%
